Measured values published in ChEMBL document CHEMBL1152460, “Phenotypic characterization of resistant Val36 variants of hepatitis C virus NS3-4A serine protease” (Antimicrob Agents Chemother, 2008).

Assays:
Hepatitis C virus [1] = test: Antiviral activity against wild type Con1-mADE HCV replicon in human HuH7 cells after 48 hrs by RNA replicon assay; type: functional, organism-based, Hepacivirus hominis; conditions: subtype 1b Con1-mADE, Huh-7, 48 h
In short: (§1)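 Stable genotype 1b Con1 subgenomic neo replicon cell lines carried three adaptive mutations. They were made by electroporating T7 runoff transcripts (ScaI-linearized template) into naive Huh-7 cells, selected with 0.5 mg/ml G418 and kept in 0.25 mg/ml. Mutations were confirmed by RT-PCR sequencing. EC50 came from a 48-h assay, at least three independent assays, mean ± SD. Fold change = variant mean EC50 / wild-type EC50.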

Hepatitis C virus [2] = test: Antiviral activity against HCV Con1-mADE replicon with NS3 serine protease V36A/R155K double mutation in human HuH7 cells after 48 hrs by RNA replicon assay; type: functional, organism-based, Hepacivirus hominis; conditions: subtype 1b Con1-mADE, Huh-7, 48 h; in short: as §1
[3] = Inhibition of wild type HCV genotype 1a NS3 protease expressed in Escherichia coli BL21 (DE3) measured after 1 hr
Hepatitis C virus [4] = test: Antiviral activity against HCV Con1-mADE replicon with NS3 serine protease V36G mutation in human HuH7 cells after 48 hrs by RNA replicon assay; type: functional, organism-based, Hepacivirus hominis; conditions: subtype 1b Con1-mADE, Huh-7, 48 h; in short: as §1
Hepatitis C virus [5] = test: Antiviral activity against HCV genotype 1 infected in patient assessed as log10 reduction in plasma HCV RNA level at 750 mg dosed every 8 hrs measured after 2 days; type: functional, Hepacivirus hominis
NS3 protease [6] = target: NS3 protease (Hepacivirus C, UniProt C1KIQ2, V36L); test: Inhibition of HCV genotype 1a NS3 protease V36L mutant expressed in Escherichia coli BL21 (DE3); set-up: species or system Hepatitis C virus subtype 1a
In short: (§2)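 NS3 protease domain (genotype 1a isolate 3201 or 1b isolate 3111) was expressed in E. coli BL21(DE3) with 5 h, 1 mM IPTG at 25°C, then purified by Talon and gel filtration. Enzyme was preincubated with 5 μM KK4A cofactor (10 min 25°C, 10 min 30°C), then inhibitor 60 min at 30°C, then 5 μM RET-S1 FRET substrate 20 min at 30°C. Substrate turnover was 10–20%. IC50(1 h) was fitted; 3–5 experiments, mean ± SD.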

Hepatitis C virus [7] = test: Antiviral activity against HCV Con1-mADE replicon with NS3 serine protease V36M/R155T double mutation in human HuH7 cells after 48 hrs by RNA replicon assay; type: functional, organism-based, Hepacivirus hominis; conditions: subtype 1b Con1-mADE, Huh-7, 48 h; in short: as §1
Hepatitis C virus [8] = test: Antiviral activity against HCV Con1-mADE replicon with NS3 serine protease V36G mutation in human HuH7 cells after 48 hrs by RNA replicon assay relative to wild type; type: functional, Hepacivirus hominis, subtype 1b Con1-mADE, Huh-7
In short: (§3)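 Stable HCV genotype 1b subgenomic replicon (Con1-mADE, neo) cell lines made by electroporating ScaI-linearized T7 runoff RNA into naïve Huh-7 cells; selected in 0.5 mg/ml G418, maintained in 0.25 mg/ml; NS3 substitutions confirmed by RT-PCR sequencing. EC50 from 48-h replicon RNA reduction assay, ≥3 independent experiments, mean ± SD; fold change = variant mean EC50 / wild-type mean EC50.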

NS3 protease [9] = target: NS3 protease (Hepacivirus C, UniProt C1KIQ2, R155K/V36M); test: Inhibition of HCV genotype 1a NS3 protease V36M/R155K double mutant expressed in Escherichia coli BL21 (DE3); set-up: species or system Hepatitis C virus subtype 1a; in short: as §2
Hepatitis C virus [10] = test: Antiviral activity against HCV Con1-mADE replicon with NS3 serine protease V36L mutation in human HuH7 cells after 48 hrs by RNA replicon assay relative to wild type; type: functional, Hepacivirus hominis, subtype 1b Con1-mADE, Huh-7; in short: as §1
Hepatitis C virus [11] = test: Inhibition of HCV genotype 1b NS3 protease V36A mutant expressed in Escherichia coli BL21 (DE3); set-up: species or system Hepatitis C virus subtype 1b; in short: as §2
Hepatitis C virus [12] = test: Antiviral activity against HCV Con1-mADE replicon with NS3 serine protease V36A/T54A double mutation in human HuH7 cells after 48 hrs by RNA replicon assay relative to wild type; type: functional, Hepacivirus hominis, subtype 1b Con1-mADE, Huh-7; in short: as §3
NS3 protease [13] = target: NS3 protease (Hepacivirus C, UniProt C1KIQ2, V36M); test: Inhibition of HCV genotype 1a NS3 protease V36M mutant expressed in Escherichia coli BL21 (DE3); set-up: species or system Hepatitis C virus subtype 1a; in short: as §2
Hepatitis C virus [14] = test: Antiviral activity against HCV Con1-mADE replicon with NS3 serine protease V36A/R155T double mutation in human HuH7 cells after 48 hrs by RNA replicon assay; type: functional, organism-based, Hepacivirus hominis; conditions: subtype 1b Con1-mADE, Huh-7, 48 h; in short: as §1
Hepatitis C virus [15] = test: Antiviral activity against HCV Con1-mADE replicon with NS3 serine protease T54A mutation in human HuH7 cells after 48 hrs by RNA replicon assay relative to wild type
Hepatitis C virus [16] = test: Antiviral activity against HCV Con1-mADE replicon with NS3 serine protease V36M/A156T double mutation in human HuH7 cells after 48 hrs by RNA replicon assay relative to wild type; type: functional, Hepacivirus hominis, subtype 1b Con1-mADE, Huh-7; in short: as §3
Hepatitis C virus [17] = test: Antiviral activity against HCV Con1-mADE replicon with NS3 serine protease V36A/T54A double mutation in human HuH7 cells after 48 hrs by RNA replicon assay; type: functional, organism-based, Hepacivirus hominis; conditions: subtype 1b Con1-mADE, Huh-7, 48 h; in short: as §1
Hepatitis C virus [18] = test: Antiviral activity against HCV Con1-mADE replicon with NS3 serine protease V36M/R155K double mutation in human HuH7 cells after 48 hrs by RNA replicon assay; type: functional, organism-based, Hepacivirus hominis; conditions: subtype 1b Con1-mADE, Huh-7, 48 h; in short: as §1
Hepatitis C virus [19] = test: Antiviral activity against HCV Con1-mADE replicon with NS3 serine protease V36A/R155T double mutation in human HuH7 cells after 48 hrs by RNA replicon assay relative to wild type; type: functional, Hepacivirus hominis, subtype 1b Con1-mADE, Huh-7; in short: as §1
Hepatitis C virus [20] = test: Inhibition of wild type HCV genotype 1b NS3 protease expressed in Escherichia coli BL21 (DE3); set-up: species or system Hepatitis C virus subtype 1b
In short: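 NS3 protease domain (genotype 1a isolate 3201 or 1b isolate 3111) induced 5 h with 1 mM IPTG at 25°C and purified by Talon affinity and gel filtration. Preincubated with 5 μM KK4A cofactor peptide, then with inhibitor 60 min at 30°C. Then 20 min at 30°C with 5 μM RET-S1 FRET depsipeptide, reading product release at 10–20% turnover. IC50(1 h) by curve fit; 3–5 independent experiments, mean ± SD.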

Hepatitis C virus [21] = test: Antiviral activity against HCV Con1-mADE replicon with NS3 serine protease V36A/R155K double mutation in human HuH7 cells after 48 hrs by RNA replicon assay relative to wild type; type: functional, Hepacivirus hominis, subtype 1b Con1-mADE, Huh-7; in short: as §1
Hepatitis C virus [22] = test: Antiviral activity against HCV Con1-mADE replicon with NS3 serine protease V36M mutation in human HuH7 cells after 48 hrs by RNA replicon assay relative to wild type; type: functional, Hepacivirus hominis, subtype 1b Con1-mADE, Huh-7; in short: as §1
Hepatitis C virus [23] = test: Selectivity ratio of IC50 for HCV genotype 1b NS3 protease V36A mutant to IC50 for wild type HCV genotype 1b NS3 protease; set-up: species or system Hepatitis C virus subtype 1b
In short: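 Purified genotype 1b NS3 protease domain (wild-type isolate 3111 or V36A), E. coli BL21(DE3)-expressed, preincubated with 5 μM KK4A cofactor peptide 10 min 25°C then 10 min 30°C; inhibitor 60 min 30°C; then 5 μM RET-S1 FRET depsipeptide 20 min 30°C, 10–20% turnover. IC50(1 h) fitted; fold change = variant/wild-type IC50, 3–5 independent experiments, mean ± SD.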

Hepatitis C virus [24] = test: Antiviral activity against HCV Con1-mADE replicon with NS3 serine protease V36L mutation in human HuH7 cells after 48 hrs by RNA replicon assay; type: functional, organism-based, Hepacivirus hominis; conditions: subtype 1b Con1-mADE, Huh-7, 48 h; in short: as §1
Hepatitis C virus [25] = test: Antiviral activity against HCV Con1-mADE replicon with NS3 serine protease V36A mutation in human HuH7 cells after 48 hrs by RNA replicon assay; type: functional, organism-based, Hepacivirus hominis; conditions: subtype 1b Con1-mADE, Huh-7, 48 h; in short: as §1
Hepatitis C virus [26] = test: Antiviral activity against HCV Con1-mADE replicon with NS3 serine protease T54A mutation in human HuH7 cells after 48 hrs by RNA replicon assay; conditions: subtype 1b Con1-mADE, Huh-7, 48 h
Hepatitis C virus [27] = test: Antiviral activity against HCV Con1-mADE replicon with NS3 serine protease V36A mutation in human HuH7 cells after 48 hrs by RNA replicon assay relative to wild type; type: functional, Hepacivirus hominis, subtype 1b Con1-mADE, Huh-7; in short: as §1
Hepatitis C virus [28] = test: Antiviral activity against HCV Con1-mADE replicon with NS3 serine protease V36M/R155T double mutation in human HuH7 cells after 48 hrs by RNA replicon assay relative to wild type; type: functional, Hepacivirus hominis, subtype 1b Con1-mADE, Huh-7; in short: as §1
Hepatitis C virus [29] = test: Antiviral activity against HCV Con1-mADE replicon with NS3 serine protease V36M/R155K double mutation in human HuH7 cells after 48 hrs by RNA replicon assay relative to wild type; type: functional, Hepacivirus hominis, subtype 1b Con1-mADE, Huh-7; in short: as §1
Hepatitis C virus [30] = test: Antiviral activity against HCV genotype 1 infected in patient assessed as logarithmic maximal reduction in plasma HCV RNA level at 750 mg dosed every 8 hrs measured after 14 days; type: functional, Hepacivirus hominis
Hepatitis C virus [31] = test: Antiviral activity against HCV Con1-mADE replicon with NS3 serine protease V36M/A156T double mutation in human HuH7 cells after 48 hrs by RNA replicon assay; type: functional, organism-based, Hepacivirus hominis; conditions: subtype 1b Con1-mADE, Huh-7, 48 h; in short: as §1
Hepatitis C virus [32] = test: Antiviral activity against HCV Con1-mADE replicon with NS3 serine protease V36M mutation in human HuH7 cells after 48 hrs by RNA replicon assay; type: functional, organism-based, Hepacivirus hominis; conditions: subtype 1b Con1-mADE, Huh-7, 48 h; in short: as §1

| Structure (SMILES) | EC50 (Hepatitis C virus [1]) | EC50 (Hepatitis C virus [2]) | EC50 (Hepatitis C virus [7]) | fold change (FC) (Hepatitis C virus [10]) | EC50 (Hepatitis C virus [14]) | EC50 (Hepatitis C virus [18]) | fold change (FC) (Hepatitis C virus [19]) | fold change (FC) (Hepatitis C virus [21]) | fold change (FC) (Hepatitis C virus [22]) | EC50 (Hepatitis C virus [25]) | EC50 (Hepatitis C virus [26]) | fold change (FC) (Hepatitis C virus [27]) | fold change (FC) (Hepatitis C virus [28]) | fold change (FC) (Hepatitis C virus [29]) | EC50 (Hepatitis C virus [32]) | further results |
| --- | --- | --- | --- | --- | --- | --- | --- | --- | --- | --- | --- | --- | --- | --- | --- | --- |
| CCC[C@H](NC(=O)[C@@H]1[C@H]2CCC[C@H]2CN1C(=O)[C@@H](NC(=O)[C@@H](NC(=O)c1cnccn1)C1CCCCC1)C(C)(C)C)C(=O)C(=O)NC1CC1 [TELAPREVIR] | 0.49 µM | 20 µM | > 30 µM | 2.2 | > 30 µM | 30 µM | >62 | 40 | 7 | 3.6 µM | 3 µM | 7.4 | >62 | 62 | 3.4 µM | IC50 [3]: 0.05 µM; EC50 (Hepatitis C virus [4]): 5.4 µM; Activity (Hepatitis C virus [5]): 3; IC50 (NS3 protease [6]): 0.13 µM; fold change (FC) (Hepatitis C virus [8]): 11.2; IC50 (NS3 protease [9]): 3.4 µM; IC50 (Hepatitis C virus [11]): 0.23 µM; fold change (FC) (Hepatitis C virus [12]): 20.1; IC50 (NS3 protease [13]): 0.27 µM; fold change (FC) (Hepatitis C virus [15]): 6.3; fold change (FC) (Hepatitis C virus [16]): >62; EC50 (Hepatitis C virus [17]): 9.7 µM; IC50 (Hepatitis C virus [20]): 0.063 µM; fold change (FC) (Hepatitis C virus [23]): 3.6; EC50 (Hepatitis C virus [24]): 1.1 µM; Activity (Hepatitis C virus [30]): 4.65; EC50 (Hepatitis C virus [31]): > 30 µM |
| NC(=O)c1ncn([C@@H]2O[C@H](CO)[C@@H](O)[C@H]2O)n1 [RIBAVIRIN] | 58 µM | 36 µM | 36 µM | 0.4 | 42 µM | 41 µM | 0.7 | 0.6 | 0.6 | 43 µM | 22 µM | 0.8 | 0.6 | 0.7 | 33 µM | – |
